Source: ChEMBL document CHEMBL3425482, “Structure-guided design and optimization of dipeptidyl inhibitors of norovirus 3CL protease. Structure-activity relationships and biochemical, X-ray crystallographic, cell-based, and in vivo studies” (J Med Chem, 2015)

Biological target: Prothrombin (Homo sapiens) (UniProt P00734)
Experiment: Inhibition of human thrombin after 10 mins incubation by chromogenic substrate hydrolysis assay
Details: not given

SMILES	inhibition [%]
O=C[C@H](C[C@@H]1CCNC1=O)NC(=O)[C@H](CC1CCCCC1)NC(=O)OCc1cccc(Br)c1	0
CCOP(=O)(OCC)C(O)[C@H](C[C@@H]1CCNC1=O)NC(=O)[C@H](CC1CCCCC1)NC(=O)OCc1cccc(Br)c1 (some centres not stated)	0
CCOP(=O)(OCC)C(O)[C@H](C[C@@H]1CCNC1=O)NC(=O)[C@H](CC1CCCCC1)NC(=O)OCc1cccc(Cl)c1 (some centres not stated)	0
O=C[C@H](C[C@@H]1CCNC1=O)NC(=O)[C@H](CC1CCCCC1)NC(=O)OCc1cccc(Cl)c1	0

Biological target: Plasminogen (Homo sapiens) (UniProt P00747)
Sequence (P00747 97-580 limits assumed): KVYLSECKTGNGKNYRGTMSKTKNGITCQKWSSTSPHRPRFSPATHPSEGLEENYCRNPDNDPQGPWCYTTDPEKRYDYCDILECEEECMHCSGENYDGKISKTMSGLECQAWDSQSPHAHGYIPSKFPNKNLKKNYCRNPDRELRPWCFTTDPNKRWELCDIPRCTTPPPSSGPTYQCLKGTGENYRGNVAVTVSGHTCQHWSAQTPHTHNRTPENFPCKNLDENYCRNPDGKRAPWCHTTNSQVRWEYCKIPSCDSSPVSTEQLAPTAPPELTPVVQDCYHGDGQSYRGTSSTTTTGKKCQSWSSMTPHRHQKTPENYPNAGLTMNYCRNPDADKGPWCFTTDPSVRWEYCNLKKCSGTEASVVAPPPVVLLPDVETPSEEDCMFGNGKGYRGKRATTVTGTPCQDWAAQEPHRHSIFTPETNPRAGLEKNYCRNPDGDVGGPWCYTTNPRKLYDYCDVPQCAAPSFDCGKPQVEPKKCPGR
Sequence (P00747 581-810 limits assumed): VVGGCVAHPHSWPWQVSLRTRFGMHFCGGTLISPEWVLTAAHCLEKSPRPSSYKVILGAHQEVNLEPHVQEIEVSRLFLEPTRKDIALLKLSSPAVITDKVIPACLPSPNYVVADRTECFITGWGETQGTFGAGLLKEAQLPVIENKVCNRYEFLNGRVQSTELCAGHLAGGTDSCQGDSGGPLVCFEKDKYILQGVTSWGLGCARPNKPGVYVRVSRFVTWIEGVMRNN
Experiment: Inhibition of plasmin (unknown origin)
Details: concentration not given here

SMILES	inhibition [%]
O=C[C@H](C[C@@H]1CCNC1=O)NC(=O)[C@H](CC1CCCCC1)NC(=O)OCc1cccc(Br)c1	7
CCOP(=O)(OCC)C(O)[C@H](C[C@@H]1CCNC1=O)NC(=O)[C@H](CC1CCCCC1)NC(=O)OCc1cccc(Br)c1 (some centres not stated)	13
CCOP(=O)(OCC)C(O)[C@H](C[C@@H]1CCNC1=O)NC(=O)[C@H](CC1CCCCC1)NC(=O)OCc1cccc(Cl)c1 (some centres not stated)	15
O=C[C@H](C[C@@H]1CCNC1=O)NC(=O)[C@H](CC1CCCCC1)NC(=O)OCc1cccc(Cl)c1	0

Test system: not listed separately
Experiment: Inhibition of Norovirus recombinant 3CL protease using Edans-EPDFHLQGPEDLAK-Dabcyl as substrate for 30 mins by fluorometry
Details: not given

SMILES	IC50 [nM]
O=C[C@H](C[C@@H]1CCNC1=O)NC(=O)[C@H](CC1CCCCC1)NC(=O)OCc1cccc(I)c1	350
CC(C)C[C@H](NC(=O)OCc1ccccc1)C(=O)N[C@@H](C[C@@H]1CCNC1=O)C(O)S(=O)(=O)O (some centres not stated)	800
O=C[C@H](C[C@@H]1CCNC1=O)NC(=O)[C@H](CC1CCCCC1)NC(=O)OCc1ccccc1F	900
O=C[C@H](C[C@@H]1CCNC1=O)NC(=O)[C@H](CC1CCCCC1)NC(=O)OCc1cccc(F)c1	1200
O=C[C@H](C[C@@H]1CCNC1=O)NC(=O)[C@H](CC1CCCCC1)NC(=O)OCc1cccc(Br)c1	300
CCOP(=O)(OCC)C(O)[C@H](C[C@@H]1CCNC1=O)NC(=O)[C@H](CC1CCCCC1)NC(=O)OCc1cccc(Br)c1 (some centres not stated)	6500
CCOP(=O)(OCC)C(O)[C@H](C[C@@H]1CCNC1=O)NC(=O)[C@H](CC1CCCCC1)NC(=O)OCc1cccc(Cl)c1 (some centres not stated)	> 10000
O=C[C@H](C[C@@H]1CCNC1=O)NC(=O)[C@H](CC1CCCCC1)NC(=O)OCc1cccc(Cl)c1	100

Test system: Norovirus
Experiment: Antiviral activity against Norovirus infected in human HG23 cells
Type: functional, cell-based
Details: not given

SMILES	EC50 [nM]
O=C[C@H](C[C@@H]1CCNC1=O)NC(=O)[C@H](CC1CCCCC1)NC(=O)OCc1cccc(I)c1	50
CC(C)C[C@H](NC(=O)OCc1ccccc1)C(=O)N[C@@H](C[C@@H]1CCNC1=O)C(O)S(=O)(=O)O (some centres not stated)	300
O=C[C@H](C[C@@H]1CCNC1=O)NC(=O)[C@H](CC1CCCCC1)NC(=O)OCc1ccccc1F	80
O=C[C@H](C[C@@H]1CCNC1=O)NC(=O)[C@H](CC1CCCCC1)NC(=O)OCc1cccc(F)c1	90
O=C[C@H](C[C@@H]1CCNC1=O)NC(=O)[C@H](CC1CCCCC1)NC(=O)OCc1cccc(Br)c1	30
CCOP(=O)(OCC)C(O)[C@H](C[C@@H]1CCNC1=O)NC(=O)[C@H](CC1CCCCC1)NC(=O)OCc1cccc(Br)c1 (some centres not stated)	150
CCOP(=O)(OCC)C(O)[C@H](C[C@@H]1CCNC1=O)NC(=O)[C@H](CC1CCCCC1)NC(=O)OCc1cccc(Cl)c1 (some centres not stated)	60
O=C[C@H](C[C@@H]1CCNC1=O)NC(=O)[C@H](CC1CCCCC1)NC(=O)OCc1cccc(Cl)c1	20

Biological target: Coagulation factor X (Homo sapiens) (UniProt P00742)
Sequence (P00742 41-179 limits assumed): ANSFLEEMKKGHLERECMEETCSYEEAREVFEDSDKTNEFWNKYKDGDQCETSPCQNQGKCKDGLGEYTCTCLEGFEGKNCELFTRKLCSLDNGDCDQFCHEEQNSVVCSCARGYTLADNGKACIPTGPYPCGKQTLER
Sequence (P00742 235-488 limits assumed): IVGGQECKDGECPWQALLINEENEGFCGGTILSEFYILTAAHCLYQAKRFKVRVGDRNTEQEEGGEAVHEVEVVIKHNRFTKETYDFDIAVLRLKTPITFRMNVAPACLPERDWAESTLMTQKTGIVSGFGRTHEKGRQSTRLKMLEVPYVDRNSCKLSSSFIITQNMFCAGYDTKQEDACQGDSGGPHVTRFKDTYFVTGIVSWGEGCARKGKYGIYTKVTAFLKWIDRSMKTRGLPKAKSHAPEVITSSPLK
Experiment: Inhibition of human factor 10a using Pefachrome-tPA substrate
Details: concentration not given here

SMILES	inhibition [%]
O=C[C@H](C[C@@H]1CCNC1=O)NC(=O)[C@H](CC1CCCCC1)NC(=O)OCc1cccc(Br)c1	0
CCOP(=O)(OCC)C(O)[C@H](C[C@@H]1CCNC1=O)NC(=O)[C@H](CC1CCCCC1)NC(=O)OCc1cccc(Br)c1 (some centres not stated)	6
CCOP(=O)(OCC)C(O)[C@H](C[C@@H]1CCNC1=O)NC(=O)[C@H](CC1CCCCC1)NC(=O)OCc1cccc(Cl)c1 (some centres not stated)	0
O=C[C@H](C[C@@H]1CCNC1=O)NC(=O)[C@H](CC1CCCCC1)NC(=O)OCc1cccc(Cl)c1	1

Test system: not listed separately
Experiment: Antiviral activity against Murine norovirus 1 infected in Balb/c mouse assessed as reduction in viral titers in small intestine at 10 mg/kg, ip twice daily started 4 hrs prior to infection measured after 72 hrs post infection
Details: route intraperitoneal

SMILES	fold change (FC)
O=C[C@H](C[C@@H]1CCNC1=O)NC(=O)[C@H](CC1CCCCC1)NC(=O)OCc1cccc(Cl)c1	42.12

Test system: not listed separately
Experiment: Antiviral activity against Murine norovirus 1 infected in Balb/c mouse assessed as reduction in viral titers in large intestine at 10 mg/kg, ip twice daily started 4 hrs prior to infection measured after 72 hrs post infection
Details: route intraperitoneal

SMILES	fold change (FC)
O=C[C@H](C[C@@H]1CCNC1=O)NC(=O)[C@H](CC1CCCCC1)NC(=O)OCc1cccc(Cl)c1	7.98

Test system: not listed separately
Experiment: Antiviral activity against Murine norovirus 1 infected in mouse RAW264.7 cells assessed as inhibition of viral replication
Type: functional, cell-based
Details: not given
Summary of the method: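 RAW264.7 mouse macrophages were kept in DMEM with 2–5% FBS. Serially diluted compound (DMSO ≤0.5%) was added to confluent monolayers. Cells were infected immediately with MNV-1 at MOI 0.05–0.1 and held 48 h at 37 °C. After freeze-thaw, virus titres were read by TCID50. EC50 came from nonlinear variable-slope regression of inhibition versus log concentration.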

SMILES	EC50 [nM]
O=C[C@H](C[C@@H]1CCNC1=O)NC(=O)[C@H](CC1CCCCC1)NC(=O)OCc1cccc(Cl)c1	80

Organism: Bos taurus
Experiment: Inhibition of bovine trypsin
Details: concentration not given here

SMILES	inhibition [%]
O=C[C@H](C[C@@H]1CCNC1=O)NC(=O)[C@H](CC1CCCCC1)NC(=O)OCc1cccc(Br)c1	0
CCOP(=O)(OCC)C(O)[C@H](C[C@@H]1CCNC1=O)NC(=O)[C@H](CC1CCCCC1)NC(=O)OCc1cccc(Br)c1 (some centres not stated)	1
CCOP(=O)(OCC)C(O)[C@H](C[C@@H]1CCNC1=O)NC(=O)[C@H](CC1CCCCC1)NC(=O)OCc1cccc(Cl)c1 (some centres not stated)	8.8
O=C[C@H](C[C@@H]1CCNC1=O)NC(=O)[C@H](CC1CCCCC1)NC(=O)OCc1cccc(Cl)c1	5

Organism: Homo sapiens
Experiment: Inhibition of chymotrypsin (unknown origin)
Details: concentration not given here

SMILES	inhibition [%]
O=C[C@H](C[C@@H]1CCNC1=O)NC(=O)[C@H](CC1CCCCC1)NC(=O)OCc1cccc(Br)c1	0
CCOP(=O)(OCC)C(O)[C@H](C[C@@H]1CCNC1=O)NC(=O)[C@H](CC1CCCCC1)NC(=O)OCc1cccc(Br)c1 (some centres not stated)	0
CCOP(=O)(OCC)C(O)[C@H](C[C@@H]1CCNC1=O)NC(=O)[C@H](CC1CCCCC1)NC(=O)OCc1cccc(Cl)c1 (some centres not stated)	2.4
O=C[C@H](C[C@@H]1CCNC1=O)NC(=O)[C@H](CC1CCCCC1)NC(=O)OCc1cccc(Cl)c1	0

Biological target: T1, Neutrophil elastase (Homo sapiens) (UniProt P08246)
T1 sequence (whole entry): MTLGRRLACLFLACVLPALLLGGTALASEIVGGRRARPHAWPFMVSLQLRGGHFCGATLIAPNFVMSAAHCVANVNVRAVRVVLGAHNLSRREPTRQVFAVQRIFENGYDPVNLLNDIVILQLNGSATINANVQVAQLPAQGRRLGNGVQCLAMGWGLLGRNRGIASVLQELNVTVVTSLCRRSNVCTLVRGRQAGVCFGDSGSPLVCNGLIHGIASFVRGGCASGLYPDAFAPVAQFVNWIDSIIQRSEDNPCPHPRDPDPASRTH
Experiment: Inhibition of human neutrophil elastase
Details: concentration not given here

SMILES	inhibition [%]
O=C[C@H](C[C@@H]1CCNC1=O)NC(=O)[C@H](CC1CCCCC1)NC(=O)OCc1cccc(Br)c1	26.5
CCOP(=O)(OCC)C(O)[C@H](C[C@@H]1CCNC1=O)NC(=O)[C@H](CC1CCCCC1)NC(=O)OCc1cccc(Br)c1 (some centres not stated)	63
CCOP(=O)(OCC)C(O)[C@H](C[C@@H]1CCNC1=O)NC(=O)[C@H](CC1CCCCC1)NC(=O)OCc1cccc(Cl)c1 (some centres not stated)	86.5
O=C[C@H](C[C@@H]1CCNC1=O)NC(=O)[C@H](CC1CCCCC1)NC(=O)OCc1cccc(Cl)c1	15

Biological target: T2, Carboxypeptidase A1 (Homo sapiens) (UniProt P15085)
T2 sequence (whole entry): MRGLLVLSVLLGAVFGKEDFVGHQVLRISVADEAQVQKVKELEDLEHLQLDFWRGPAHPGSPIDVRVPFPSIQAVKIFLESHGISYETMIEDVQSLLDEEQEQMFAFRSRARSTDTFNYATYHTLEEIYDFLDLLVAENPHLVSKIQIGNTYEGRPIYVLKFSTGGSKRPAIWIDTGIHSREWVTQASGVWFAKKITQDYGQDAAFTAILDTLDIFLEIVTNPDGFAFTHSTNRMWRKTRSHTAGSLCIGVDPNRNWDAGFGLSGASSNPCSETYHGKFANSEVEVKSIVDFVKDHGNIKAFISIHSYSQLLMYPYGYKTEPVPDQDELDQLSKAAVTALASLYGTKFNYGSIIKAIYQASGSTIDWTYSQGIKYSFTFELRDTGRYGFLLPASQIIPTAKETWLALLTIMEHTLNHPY
Experiment: Inhibition of carboxypeptidase A (unknown origin)
Details: concentration not given here

SMILES	inhibition [%]
O=C[C@H](C[C@@H]1CCNC1=O)NC(=O)[C@H](CC1CCCCC1)NC(=O)OCc1cccc(Br)c1	11.6
CCOP(=O)(OCC)C(O)[C@H](C[C@@H]1CCNC1=O)NC(=O)[C@H](CC1CCCCC1)NC(=O)OCc1cccc(Br)c1 (some centres not stated)	0
CCOP(=O)(OCC)C(O)[C@H](C[C@@H]1CCNC1=O)NC(=O)[C@H](CC1CCCCC1)NC(=O)OCc1cccc(Cl)c1 (some centres not stated)	14.3
O=C[C@H](C[C@@H]1CCNC1=O)NC(=O)[C@H](CC1CCCCC1)NC(=O)OCc1cccc(Cl)c1	12
